Reference: ChEMBL document CHEMBL4257453, “Identification of karanjin isolated from the Indian beech tree as a potent CYP1 enzyme inhibitor with cellular efficacy via screening of a natural product repository” (Medchemcomm, 2018)
Blank lines part the entries; values can stand above or below the compound they belong to.

Experiments:
[1] = molecular target: T1, CYP1A1 (Homo sapiens, UniProt P04798); experiment: Inhibition of recombinant human CYP1A1 expressed in baker's yeast-derived microsomes (Sacchrosomes) at 10 uM using 7-ethoxyresorufin substrate by EROD assay relative to control; settings: probe 7-ethoxyresorufin
T1 sequence (P04798 whole entry): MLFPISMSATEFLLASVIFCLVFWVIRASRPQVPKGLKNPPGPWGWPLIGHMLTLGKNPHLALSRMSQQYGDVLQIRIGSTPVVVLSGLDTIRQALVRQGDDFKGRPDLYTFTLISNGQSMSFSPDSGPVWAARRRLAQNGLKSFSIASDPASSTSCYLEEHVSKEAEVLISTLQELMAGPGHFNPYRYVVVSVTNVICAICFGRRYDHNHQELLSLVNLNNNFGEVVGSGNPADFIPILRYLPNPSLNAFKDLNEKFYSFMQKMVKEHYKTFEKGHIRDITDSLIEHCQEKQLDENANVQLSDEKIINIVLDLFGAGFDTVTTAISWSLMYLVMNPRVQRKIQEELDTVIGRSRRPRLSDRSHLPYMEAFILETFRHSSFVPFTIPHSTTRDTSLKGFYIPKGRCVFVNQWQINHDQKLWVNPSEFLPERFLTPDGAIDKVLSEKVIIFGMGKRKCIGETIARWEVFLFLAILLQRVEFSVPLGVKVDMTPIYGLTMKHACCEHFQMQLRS
Procedure, shortened: (§1)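 Yeast microsomes carrying recombinant CYP (Sacchrosomes). Substrates per isoform are 7-ethoxyresorufin, 3-cyano-7-ethoxycoumarin, EOMCC or dibenzylfluorescein, read as endpoint fluorescence. Background from compound-only wells without enzyme is subtracted. Independent triplicate runs; α-naphthoflavone positive control.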

[2] = molecular target: T2, CYP1A2 (Homo sapiens, UniProt P05177); experiment: Inhibition of recombinant human CYP1A2 expressed in baker's yeast-derived microsomes (Sacchrosomes) at 10 uM using 3-cyano-7-ethoxycoumarin substrate by EROD assay relative to control; format: ADME; settings: probe 3-cyano-7-ethoxycoumarin; procedure, shortened: as §1
T2 sequence (P05177 whole entry): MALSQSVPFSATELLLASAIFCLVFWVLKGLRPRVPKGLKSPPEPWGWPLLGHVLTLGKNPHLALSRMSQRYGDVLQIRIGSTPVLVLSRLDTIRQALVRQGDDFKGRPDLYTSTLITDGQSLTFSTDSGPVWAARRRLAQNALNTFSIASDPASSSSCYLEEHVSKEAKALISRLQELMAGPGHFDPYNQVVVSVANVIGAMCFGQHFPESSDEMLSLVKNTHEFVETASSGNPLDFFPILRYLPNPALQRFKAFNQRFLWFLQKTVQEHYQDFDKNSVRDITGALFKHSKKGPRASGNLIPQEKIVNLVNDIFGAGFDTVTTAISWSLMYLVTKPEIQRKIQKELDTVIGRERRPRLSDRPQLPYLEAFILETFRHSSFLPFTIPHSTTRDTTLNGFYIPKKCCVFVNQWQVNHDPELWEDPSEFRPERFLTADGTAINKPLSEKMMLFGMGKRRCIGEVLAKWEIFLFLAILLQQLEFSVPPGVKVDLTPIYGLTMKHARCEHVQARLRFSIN

[3] = molecular target: T3, CYP1B1 (Homo sapiens, UniProt Q16678); experiment: Inhibition of recombinant human CYP1B1 expressed in baker's yeast-derived microsomes (Sacchrosomes) at 10 uM using 7-ethoxyresorufin substrate by EROD assay relative to control; format: ADME; settings: probe 7-ethoxyresorufin
T3 sequence (Q16678 whole entry): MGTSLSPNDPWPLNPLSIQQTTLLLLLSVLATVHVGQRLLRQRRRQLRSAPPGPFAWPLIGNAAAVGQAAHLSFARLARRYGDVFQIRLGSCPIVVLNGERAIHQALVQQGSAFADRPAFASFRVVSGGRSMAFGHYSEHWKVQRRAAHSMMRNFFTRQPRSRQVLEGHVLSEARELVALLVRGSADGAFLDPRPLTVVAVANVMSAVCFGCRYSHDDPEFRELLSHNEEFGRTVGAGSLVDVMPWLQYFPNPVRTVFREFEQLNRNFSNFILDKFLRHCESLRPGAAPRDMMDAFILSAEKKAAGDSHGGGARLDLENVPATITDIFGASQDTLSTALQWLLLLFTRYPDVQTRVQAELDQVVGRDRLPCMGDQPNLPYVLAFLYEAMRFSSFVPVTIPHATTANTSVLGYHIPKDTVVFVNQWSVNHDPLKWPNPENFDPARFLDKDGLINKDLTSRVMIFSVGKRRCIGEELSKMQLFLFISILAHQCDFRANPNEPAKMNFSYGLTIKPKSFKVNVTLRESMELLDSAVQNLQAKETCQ
Procedure, shortened: as §1, with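 “(Sacchrosomes). […]” for “(Sacchrosomes).”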

[4] = molecular target: CYP2D6 (Homo sapiens, UniProt P10635); experiment: Inhibition of recombinant human CYP2D6 expressed in baker's yeast-derived microsomes (Sacchrosomes) at 10 uM using 7-ethoxy-methyloxy-3-cyanocoumarin substrate by EROD assay relative to control; format: ADME; settings: probe 7-ethoxy-methyloxy-3-cyanocoumarin
Chain of CYP2D6 (P10635 whole entry): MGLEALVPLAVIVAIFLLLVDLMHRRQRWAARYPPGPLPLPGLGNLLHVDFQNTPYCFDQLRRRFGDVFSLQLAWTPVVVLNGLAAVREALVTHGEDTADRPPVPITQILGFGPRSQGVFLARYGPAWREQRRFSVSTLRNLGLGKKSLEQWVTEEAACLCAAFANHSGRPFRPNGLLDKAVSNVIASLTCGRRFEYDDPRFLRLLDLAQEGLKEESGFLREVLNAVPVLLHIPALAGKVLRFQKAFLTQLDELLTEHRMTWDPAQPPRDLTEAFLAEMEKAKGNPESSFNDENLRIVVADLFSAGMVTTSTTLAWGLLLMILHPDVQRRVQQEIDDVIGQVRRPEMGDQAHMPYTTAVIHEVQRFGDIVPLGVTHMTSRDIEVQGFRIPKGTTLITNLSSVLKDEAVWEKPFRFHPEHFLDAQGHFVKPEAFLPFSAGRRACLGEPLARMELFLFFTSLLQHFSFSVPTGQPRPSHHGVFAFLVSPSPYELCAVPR
Procedure, shortened: as §1, with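 “(Sacchrosomes). […]” for “(Sacchrosomes).”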

[5] = molecular target: CYP3A4 (Homo sapiens, UniProt P08684); experiment: Inhibition of recombinant human CYP3A4 expressed in baker's yeast-derived microsomes (Sacchrosomes) at 10 uM using dibenzylfluorescein substrate by EROD assay relative to control; format: ADME; settings: probe dibenzylfluorescein
Chain of CYP3A4 (P08684 whole entry): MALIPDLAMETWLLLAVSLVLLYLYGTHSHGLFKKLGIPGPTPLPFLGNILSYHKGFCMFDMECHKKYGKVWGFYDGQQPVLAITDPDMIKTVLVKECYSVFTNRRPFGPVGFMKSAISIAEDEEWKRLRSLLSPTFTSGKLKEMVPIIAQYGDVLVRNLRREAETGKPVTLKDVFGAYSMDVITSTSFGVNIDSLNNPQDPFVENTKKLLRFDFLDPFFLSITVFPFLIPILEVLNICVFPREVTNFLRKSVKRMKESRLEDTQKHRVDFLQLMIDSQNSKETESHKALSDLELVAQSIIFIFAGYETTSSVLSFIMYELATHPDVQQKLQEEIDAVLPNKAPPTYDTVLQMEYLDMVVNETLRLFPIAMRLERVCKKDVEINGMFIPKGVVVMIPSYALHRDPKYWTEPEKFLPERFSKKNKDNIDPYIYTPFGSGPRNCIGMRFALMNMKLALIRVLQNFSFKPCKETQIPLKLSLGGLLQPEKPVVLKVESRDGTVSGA
Procedure, shortened: as §1, with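 “(Sacchrosomes). […]” for “(Sacchrosomes).”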

[6] = molecular target: CYP2C9 (Homo sapiens, UniProt P11712); experiment: Inhibition of recombinant human CYP2C9 expressed in baker's yeast-derived microsomes (Sacchrosomes) at 10 uM using 3-cyano-7-ethoxycoumarin substrate by EROD assay relative to control; format: ADME; settings: probe 3-cyano-7-ethoxycoumarin
Chain of CYP2C9 (P11712 whole entry): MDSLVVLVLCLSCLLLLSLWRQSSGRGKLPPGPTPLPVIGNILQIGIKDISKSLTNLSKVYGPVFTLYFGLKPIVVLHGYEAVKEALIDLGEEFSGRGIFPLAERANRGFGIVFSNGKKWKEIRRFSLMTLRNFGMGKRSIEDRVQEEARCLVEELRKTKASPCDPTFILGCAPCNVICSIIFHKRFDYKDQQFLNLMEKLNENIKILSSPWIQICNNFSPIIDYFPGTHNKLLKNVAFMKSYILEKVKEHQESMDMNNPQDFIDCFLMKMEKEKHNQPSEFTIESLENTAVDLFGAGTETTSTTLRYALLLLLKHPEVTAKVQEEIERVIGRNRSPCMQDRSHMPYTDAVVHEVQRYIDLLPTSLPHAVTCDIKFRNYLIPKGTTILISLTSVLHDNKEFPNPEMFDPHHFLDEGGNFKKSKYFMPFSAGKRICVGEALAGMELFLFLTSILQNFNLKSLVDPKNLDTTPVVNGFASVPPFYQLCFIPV
Procedure, shortened: as §1, with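 “(Sacchrosomes). […]” for “(Sacchrosomes).”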

[7] = molecular target: CYP2C19 (Homo sapiens, UniProt P33261); experiment: Inhibition of recombinant human CYP2C19 expressed in baker's yeast-derived microsomes (Sacchrosomes) at 10 uM using 3-cyano-7-ethoxycoumarin substrate by EROD assay relative to control; format: ADME; settings: probe 3-cyano-7-ethoxycoumarin
Chain of CYP2C19 (P33261 whole entry): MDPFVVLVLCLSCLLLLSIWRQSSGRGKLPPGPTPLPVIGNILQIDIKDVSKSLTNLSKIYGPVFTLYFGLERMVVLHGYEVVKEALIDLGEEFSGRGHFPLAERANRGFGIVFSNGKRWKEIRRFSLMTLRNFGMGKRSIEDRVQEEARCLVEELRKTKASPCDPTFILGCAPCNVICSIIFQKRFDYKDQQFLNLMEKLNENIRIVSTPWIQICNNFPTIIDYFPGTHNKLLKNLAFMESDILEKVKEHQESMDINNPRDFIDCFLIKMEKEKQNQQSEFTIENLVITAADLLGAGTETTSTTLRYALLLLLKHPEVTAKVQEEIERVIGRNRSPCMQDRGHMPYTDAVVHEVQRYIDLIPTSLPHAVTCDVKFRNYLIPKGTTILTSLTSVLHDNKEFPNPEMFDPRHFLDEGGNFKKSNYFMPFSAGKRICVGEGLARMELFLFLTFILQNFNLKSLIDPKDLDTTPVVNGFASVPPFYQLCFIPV
Procedure, shortened: as §1, with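 “(Sacchrosomes). […]” for “(Sacchrosomes).”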

[8] = molecular target: T1, CYP1A1; experiment: Inhibition of human recombinant CYP1A1 expressed in HEK293 cells at 10 uM using 7-ethoxyresorufin substrate preincubated for 30 mins followed by substrate addition and measured after 60 mins by fluorescence assay relative to control; format: cell-based; settings: HEK293 cells expressing human recombinant CYP1A1, probe 7-ethoxyresorufin
Procedure, shortened: (§2)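 HEK293 cells adapted to suspension and transiently transfected with pcDNA3.1 plasmids carrying the individual CYP; 100×10^3 cells per well in triplicate. […] Fluorogenic substrate is then added at 5 μM and fluorescence read for 60 min.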

[9] = molecular target: T4, Cytochrome P450 1A1 (Homo sapiens, UniProt P04798); experiment: Inhibition of human recombinant CYP1A1 expressed in HEK293 cells using 7-ethoxyresorufin substrate preincubated for 30 mins followed by substrate addition and measured after 60 mins by fluorescence assay relative to control; format: cell-based; procedure, shortened: as §2
T4 sequence (P04798 whole entry): T1 sequence (P04798 whole entry)

[10] = molecular target: T5, Cytochrome P450 1A2 (Homo sapiens, UniProt P05177); experiment: Inhibition of human recombinant CYP1A2 expressed in HEK293 cells using 3-cyano-7-ethoxycoumarin substrate preincubated for 30 mins followed by substrate addition and measured after 60 mins by fluorescence assay relative to control; format: ADME, cell-based; procedure, shortened: as §2
T5 sequence (P05177 whole entry): T2 sequence (P05177 whole entry)

[11] = molecular target: T6, Cytochrome P450 1B1 (Homo sapiens, UniProt Q16678); experiment: Inhibition of human recombinant CYP1B1 expressed in HEK293 cells using 7-ethoxyresorufin substrate substrate preincubated for 30 mins followed by substrate addition and measured after 60 mins by fluorescence assay relative to control; format: ADME, cell-based; procedure, shortened: as §2
T6 sequence (Q16678 whole entry): T3 sequence (Q16678 whole entry)

[12] = molecular target: Cytochrome P450 2D6 (Homo sapiens, UniProt P10635); experiment: Inhibition of human recombinant CYP2D6 expressed in HEK293 cells using 7-ethoxy-methyloxy-3-cyanocoumarin substrate substrate preincubated for 30 mins followed by substrate addition and measured after 60 mins by fluorescence assay relative to control; format: ADME, cell-based; procedure, shortened: as §2
Chain of Cytochrome P450 2D6 (P10635 whole entry): as the sequence (P10635 whole entry) above

[13] = molecular target: Cytochrome P450 2C9 (Homo sapiens, UniProt P11712); experiment: Inhibition of human recombinant CYP2C9 expressed in HEK293 cells using 3-cyano-7-ethoxycoumarin substrate substrate preincubated for 30 mins followed by substrate addition and measured after 60 mins by fluorescence assay relative to control; format: ADME, cell-based; procedure, shortened: as §2
Chain of Cytochrome P450 2C9 (P11712 whole entry): as the sequence (P11712 whole entry) above

[14] = molecular target: Cytochrome P450 2C19 (Homo sapiens, UniProt P33261); experiment: Inhibition of human recombinant CYP2C19 expressed in HEK293 cells using 3-cyano-7-ethoxycoumarin substrate substrate preincubated for 30 mins followed by substrate addition and measured after 60 mins by fluorescence assay relative to control; format: ADME, cell-based; procedure, shortened: as §2
Chain of Cytochrome P450 2C19 (P33261 whole entry): as the sequence (P33261 whole entry) above

[15] = molecular target: Cytochrome P450 3A4 (Homo sapiens, UniProt P08684); experiment: Inhibition of human recombinant CYP3A4 expressed in HEK293 cells using dibenzylfluorescein substrate substrate preincubated for 30 mins followed by substrate addition and measured after 60 mins by fluorescence assay relative to control; format: ADME, cell-based
Chain of Cytochrome P450 3A4 (P08684 whole entry): as the sequence (P08684 whole entry) above
Procedure, shortened: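 HEK293 cells adapted to suspension and transiently transfected with pcDNA3.1 plasmids carrying the individual CYP; 100×10^3 cells per well in triplicate. Fluorogenic substrate is then added at 5 μM and fluorescence read for 60 min.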

Compound: COc1c(O)cc2oc(-c3ccc(O)cc3)cc(=O)c2c1O [HISPIDULIN]
inhibition at 10 µM [1]: 86%

Compound: COc1c2occc2c(OC)c2c(=O)cc(C)oc12 [KHELLIN]
inhibition at 10 µM [1]: 92%
inhibition at 10 µM [2]: 99%
inhibition at 10 µM [3]: 5%
inhibition at 10 µM [4]: 8%
inhibition at 10 µM [5]: 11%
inhibition at 10 µM [6]: 12%
inhibition at 10 µM [7]: 8%
inhibition at 1 h, 10 µM [8]: 75%
IC50 [9]: 4.02 µM
Ki [9]: 3.8 µM
IC50 [10]: 0.04 µM
Ki [10]: 0.031 µM
IC50 [11]: 34.6 µM
IC50 [12]: > 10 µM
IC50 [13]: > 10 µM
IC50 [14]: > 10 µM

Compound: COc1ccc2ccc(=O)oc2c1CC=C(C)C [OSTHOLE]
inhibition at 10 µM [1]: 34%

Compound: CC(C)=CCOc1c2occc2cc2ccc(=O)oc12 [PENTOSALEN]
inhibition at 10 µM [1]: 71%

Compound: CC1=CC(=O)c2c(O)cccc2C1=O [PLUMBAGIN]
inhibition at 10 µM [2]: 55%
inhibition at 10 µM [3]: 40%
inhibition at 10 µM [4]: 10%
inhibition at 10 µM [5]: 15%
inhibition at 10 µM [6]: 11%
inhibition at 10 µM [7]: 12%
inhibition at 1 h, 10 µM [8]: 86%
IC50 [9]: 2.77 µM
Ki [9]: 2.56 µM
IC50 [10]: 2.46 µM
Ki [10]: 2.36 µM
IC50 [11]: 6.15 µM
IC50 [12]: > 10 µM
IC50 [13]: > 10 µM
IC50 [14]: > 10 µM
IC50 [15]: > 10 µM

Compound: COc1cc2ccc(=O)oc2c2ccoc12 [SPHONDIN]
inhibition at 10 µM [1]: 67%

Compound: O=c1cc(-c2ccc(O)cc2)oc2c([C@@H]3O[C@H](CO)[C@@H](O)[C@H](O)[C@H]3O)c(O)cc(O)c12 [VITEXIN]
inhibition at 10 µM [1]: 42%

Further lines, results first:

inhibition at 10 µM [1]: 56%
Compound: CC1(C)O[C@H]1COc1c2ccoc2cc2oc(=O)ccc12 [OXYPEUCEDANIN]

inhibition at 10 µM [1]: 42%
Compound: O=C(/C=C/C=C/c1ccc2c(c1)OCO2)N1CCCCC1 [PIPERINE]

inhibition at 10 µM [1]: 69%
Compound: O=c1ccc2cc3ccoc3cc2o1 [PSORALEN]

inhibition at 10 µM [1]: 50%
Compound: CC1=C(CO)C(=O)O[C@@H]([C@@H](C)[C@H]2CC[C@H]3[C@@H]4C[C@H]5O[C@]56[C@@H](O)C=CC(=O)[C@]6(C)[C@H]4CC[C@]23C)C1 [WITHAFERIN A]
